# Thrombin inh = blocks human thrombin protease activity; P00734; alpha-thrombin, Boc-VPR-AMC fluorogenic substrate cleavage; inhibition, % at 5 µM; hit rate 0.26% among 220,000; AID 1046;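 active = inhibition at or above 40%; inactive = inhibition below 40%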
#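 Assay system: human alpha-thrombin enzyme. Reagent: Boc-VPR-AMC substrate, 15 µM final. Compound dosing: one concentration per compound, 5 µM, with 0.2% DMSO. Incubation: room-temperature reaction. Technique: AMC fluorescence, 355/460 nm. Measure: % inhibition relative to enzyme controls and enzyme-free blanks.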
# hK5 inh = blocks human kallikrein 5 protease activity | hit rate 0.59% among 210,000 | inhibition, % at 5 µM | recombinant hK5, fluorogenic AMC substrate cleavage | Q9Y337;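 active = inhibition of 40% or more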
# Target sequence (Q9Y337 67-293 limits assumed): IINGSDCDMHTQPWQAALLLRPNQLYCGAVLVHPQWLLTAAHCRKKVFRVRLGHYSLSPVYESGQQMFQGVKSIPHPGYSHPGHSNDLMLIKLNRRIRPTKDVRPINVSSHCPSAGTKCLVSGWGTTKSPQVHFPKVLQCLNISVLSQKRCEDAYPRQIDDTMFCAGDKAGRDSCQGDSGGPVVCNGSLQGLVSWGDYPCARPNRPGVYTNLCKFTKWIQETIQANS
# FXIa inh 1536 = blocks human coagulation factor XIa protease activity; inhibition, % at 5 µM; purified FXIa, Boc-Glu-Ala-Arg-AMC fluorogenic substrate; hit rate 0.14% among 220,000;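 active = inhibition of at least 40%; inactive = inhibition below 40%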;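 also: fluorescence of freed AMC excited at 355 nm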
# FXIIa inh = inhibitors of human coagulation factor XIIa | AID 800 | purified FXIIa, Boc-QGR-AMC fluorogenic substrate, 2 h | hit rate 0.3% among 220,000 | inhibition, % at 5 µM | P00748; in the data active = inhibition above about 40%
# Wee1 degr inh = human Wee1 degradation inhibition, primary screen; P30291; HeLa Luc-Wee1K328M stability, luciferase luminescence; 100% = proteasome inhibitor MG132 effect; reporter increase, % at 5 µM; hit rate 1.2% among 220,000;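 active = activation above the mean of all tested compounds plus 3 SD, set per screening run, cut at about 8.8% in these data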;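 also: cells exposed to compound for 20 h before luminescence read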
# Wee1 stab conf = confirmation of human Wee1 degradation inhibitors | hit rate 4% among 1,100 | HeLa Luc-Wee1K328M degradation, luminescence; vehicle 0%, proteasome-blocked wells 100% | activation, % at 5 µM | AID 1410 | shares compounds with Wee1 degr inh; in the data active = activation above about 8.9%
# Numbers stand for hits; – = inactive; · = not tested or not shown. The list is not random: actives were taken first. Their share in the collection is about 2.2%.
SMILES,Thrombin inh,hK5 inh,FXIa inh 1536,FXIIa inh,Wee1 degr inh,Wee1 stab conf
CC1(C)C2CCC(C2)C1C/C=N/NC(N)=S (stereo not given),–,–,–,–,–,·
O=C(NCc1ccc(F)cc1)C1CCC(=O)N1C1CCCCC1 (stereo not given),–,–,–,–,10,·
CC(C)(C)c1ccc(C(=O)N2CCN(CCNC(=O)C(=O)NCc3ccccc3)CC2)cc1,–,–,–,–,–,·
NS(=O)(=O)c1ccc(CNC(=O)c2cc(-c3cccs3)nc3ccccc23)cc1,–,–,–,–,–,·
O=C(CNC(=O)c1cccc(F)c1)OCC(=O)N1CCCCC1,–,–,–,–,15,–
Cc1ccc(C(C(=O)NCc2ccco2)N(C(=O)CNC(=O)c2cccs2)c2c(C)cc(C)cc2C)cc1 (stereo not given),–,–,–,–,11.5,–
CCCOC(=O)CSc1nnc(-c2cc(OC)c(OC)c(OC)c2)o1,–,–,–,–,–,·
Cc1ccc(S(=O)(=O)N2CCCC2C(=O)NCc2ccc3c(c2)OCO3)cc1 (stereo not given),–,–,–,–,–,·
CC(C)c1ccc(/C=N/NC(=O)c2ccccn2)cc1,–,–,–,–,–,·
COc1cc2c(cc1OC)C1C(C(=O)Nc3ccccc3N3CCN(C)CC3)c3ccccc3C(=O)N1CC2 (stereo not given),–,–,–,–,–,·
O=C(C[n+]1cn(C(F)F)c2ccccc21)c1ccc(OC(F)F)cc1,–,–,–,–,15,–
COc1ccc(Oc2ccc(/C=C/C(=O)c3ccc(O)cc3)cc2[N+](=O)[O-])cc1,–,–,–,–,–,·
O=C1CC(C(=O)Nc2ccccc2)N=C(N2CCOCC2)N1 (stereo not given),–,–,–,–,11,–
Cc1c(C(=O)N2CCc3ccccc32)oc2ccccc12,–,–,–,–,11,–
CCOC(=O)c1cn[nH]c1NC(=S)Nc1ccc(OC)cc1,–,–,–,–,12,–
O=C1NC(=Nc2ccc(F)cc2)SC1Cc1ccc(F)cc1 (stereo not given),–,–,–,–,–,·
CCOC(=O)c1oc2ccc(Br)cc2c1NC(=O)CN1CCN(C)CC1,–,–,–,–,–,·
COc1ccc(-c2nn3cnnc3s2)cc1OC,45,129,–,–,–,·
COc1cc(OC)c2c(=O)cc(-c3cccnc3)oc2c1,–,–,–,–,14.0,–
COc1ccc(-c2noc(Cc3ccccc3OC)n2)cc1,–,–,–,–,8.9,·
CCCCn1c(=O)[nH]c(=O)c2c1nc(-c1ccc(C#N)cc1)n2C1CCCC1,–,–,–,–,–,·
CN1CCN(c2ncnc3c2cnn3-c2ccc(Cl)cc2)CC1,–,–,–,–,13.4,–
CC(=O)Nc1ccccc1P(=O)(c1ccccc1)c1ccccc1OC(C)=O (stereo not given),–,–,–,–,–,·
CCC(C)NCCOc1ccc(C)cc1[N+](=O)[O-] (stereo not given),41,·,–,–,25,–
COC(=O)c1ccccc1NC(=O)CSc1nccc(C)n1,–,–,–,–,10,·
SMILES,Thrombin inh,hK5 inh,FXIa inh 1536,FXIIa inh,Wee1 degr inh,Wee1 stab conf
Cc1cccc(OCC2CCCN(Cc3nc(C4CC4)no3)C2)c1 (stereo not given),–,–,–,–,–,·
NC1=NC(=O)/C(=C/c2c(OS(=O)(=O)c3ccc(Cl)cc3)ccc3ccccc23)S1,–,–,–,–,–,·
Cc1ccc(CNC(=O)C2CCC(=O)N2C2CCCCC2)cc1 (stereo not given),–,–,–,–,–,·
CC(C)Cn1c(-c2ccc(C#N)cc2)nc2c1c(=O)[nH]c(=O)n2CC(C)C,–,–,–,–,36.1,–
CC(C)N1CCC(N2CCN(Cc3ccc(Oc4ncccn4)cc3)CC2CCO)CC1 (stereo not given),–,–,–,–,13,–
COc1cc(C#N)c(NC(=S)N2CCOCC2)cc1OC,–,–,–,–,–,·
Cc1c(NC(=O)C(C)OC(=O)c2c3c(nc4ccccc24)CCC3)c(=O)n(-c2ccccc2)n1C (stereo not given),–,–,–,–,–,·
CCS(=O)(=O)c1nc(S(=O)(=O)c2ccc(C)cc2)c(NCCCN(C)C)s1,–,·,–,–,–,·
O=C(COc1ccccc1[N+](=O)[O-])NNC(=O)Nc1cccc2ccccc12,–,–,–,–,16,–
c1ccc(-n2cnnc2SCc2cn3ccsc3n2)cc1,–,–,–,–,13,–
c1ccc(-n2cnnc2SCc2cn3ccccc3n2)cc1,–,–,–,–,–,·
Cc1nn(C)cc1CNC(=O)Nc1ccc(Cl)c(Cl)c1,–,–,–,–,–,·
O=C(N/N=C1\CC(c2ccccc2)Oc2ccccc21)c1cccnc1 (stereo not given),–,–,–,–,12.2,–
O=S(=O)(Nc1cccc2c1CCCC2)c1ccc(Cl)cc1,–,–,–,–,–,·
COC(=O)c1cccc(NC(=S)NC(C)C)c1,–,–,–,–,–,·
Cc1ccccc1OCC(=O)OCn1nnc2ccccc2c1=O,–,–,–,–,13,–
C=CCn1c(SCC#N)nc2sc(CC)cc2c1=O,–,–,–,–,–,·
CC(=O)N1CCC2(CC1)CC(=O)c1cc(OCC(=O)N3CCOCC3)ccc1O2,–,–,–,–,–,·
CCN(CC)CCOC(=O)C1(c2ccccc2)CCOCC1,–,–,–,–,14,–
O=C(NNC(=O)c1ccc(Cl)cc1Cl)Nc1ccccc1,–,–,–,–,–,·
CC(=O)NC1CCC(C(=O)O)(c2ccccc2)C1 (stereo not given),–,–,–,–,9.3,·
O=C(/C=C/c1ccc(Cl)c([N+](=O)[O-])c1)Nc1cccnc1,–,–,–,–,–,·
CC(=O)c1cccc(N(CC(=O)O)S(C)(=O)=O)c1,–,–,–,–,–,·
CC(=O)c1c(C)[nH]c(C(=O)NC(C)c2ccccc2)c1C (stereo not given),–,–,–,–,–,·
COc1ccccc1NC(=O)COC(=O)/C=C/c1ccc2c(c1)OCO2,–,–,–,–,–,·
SMILES,Thrombin inh,hK5 inh,FXIa inh 1536,FXIIa inh,Wee1 degr inh,Wee1 stab conf
COc1cc(OC)cc(-c2nnc(SCC(=O)Nc3cccc(C(=O)O)c3)s2)c1,–,–,–,–,–,·
CC(C)CCNC(=S)Nc1ccc2nc3n(c(=O)c2c1)CCCCC3,–,–,–,–,11,–
CC(=O)c1ccc(OCC(=O)c2cc(C)n(-c3ccc4c(c3)OCO4)c2C)cc1,–,–,–,–,15,–
CS(=O)(=O)c1ccc(S(=O)CC(=O)Oc2ccc(Cl)cc2)c([N+](=O)[O-])c1 (stereo not given),–,–,–,–,–,·
CCCn1c(=O)n(C)c(=O)c2c(SCC(=O)NC34CC5CC(CC(C5)C3)C4)nc(CC(C)C)nc21,–,–,–,–,–,·
Cc1cc(OCc2nnc(SC(C)C(=O)O)n2Cc2ccccc2)ccc1Cl (stereo not given),–,–,–,–,18,–
O=S(=O)(c1cccc2nsnc12)N1CCN(C/C=C/c2ccccc2)CC1,–,–,–,–,11,–
CCOC(=O)CN1CC23C=CC(O2)C(C(=O)Nc2ccc(OCC)cc2)C3C1=O (stereo not given),–,43.1,–,–,–,·
CN(CC(O)COc1ccccc1F)C1CCCCC1 (stereo not given),–,–,–,–,11.4,–
